# Laboratory results published in ChEMBL document CHEMBL3098050, “Stereoselective total synthesis of a novel regiomer of herbarumin I and its cytotoxic and antimicrobial activities” (Bioorg Med Chem Lett, 2014).
# What was measured:
# [1] = system: Raoultella planticola; experiment: Antimicrobial activity against Klebsiella planticola MTCC 530 after 18 hrs by microtitre broth dilution method; assay type: functional; settings: MTCC 530, 18 h
# Outline: (§1)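 Microtiter broth dilution; MIC per pathogen taken from four individual observations; ciprofloxacin as bacterial positive control.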
# [2] = system: Bacillus subtilis; experiment: Antimicrobial activity against Bacillus subtilis MTCC 121 after 18 hrs by microtitre broth dilution method; assay type: functional; settings: MTCC 121, 18 h; outline: as §1
# [3] = system: Staphylococcus aureus; experiment: Antimicrobial activity against Staphylococcus aureus MTCC 96 after 18 hrs by microtitre broth dilution method; assay type: functional; settings: MTCC 96, 18 h; outline: as §1
# [4] = system: COLO 205; experiment: Cytotoxicity against human COLO205 cells by MTT assay; assay type: functional, cell-based
# Outline: (§2)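 MTT read-out (Mosmann method); absorbance dose–response curves plotted and IC50 calculated from them; each cell line's value is the mean of two independent experiments; doxorubicin as positive control.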
# [5] = system: HepG2; experiment: Cytotoxicity against human HepG2 cells by MTT assay; assay type: functional, cell-based; outline: as §2
# [6] = system: DU-145; experiment: Cytotoxicity against human DU145 cells by MTT assay; assay type: functional, cell-based; outline: as §2
# [7] = system: MDA-MB-231; experiment: Cytotoxicity against human MDA-MB-231 cells by MTT assay; assay type: functional, cell-based; outline: as §2
# [8] = system: A549; experiment: Cytotoxicity against human A549 cells by MTT assay; assay type: functional, cell-based; outline: as §2
# [9] = system: Pseudomonas aeruginosa; experiment: microbe, parasite or virus in culture; settings: MTCC 2453, 18 h
# [10] = system: Escherichia coli; experiment: microbe, parasite or virus in culture; settings: MTCC 739, 18 h
SMILES,MIC [1] [µg/mL],MIC [2] [µg/mL],MIC [3] [µg/mL],IC50 [4] [µM],IC50 [5] [µM],IC50 [6] [µM],IC50 [7] [µM],IC50 [8] [µM],MIC [9] [µg/mL],MIC [10] [µg/mL]
CCC[C@H]1OC(=O)[C@H](O)CC/C=C/C[C@@H]1O,15.6,15.6,7.8,5.1,9.1,8.9,6.2,8.1,,
O=C(O)c1cn(C2CC2)c2cc(N3CCNCC3)c(F)cc2c1=O [CIPROFLOXACIN],0.9,0.9,0.9,,,,,,0.9,0.9
COc1cccc2c1C(=O)c1c(O)c3c(c(O)c1C2=O)C[C@@](O)(C(=O)CO)C[C@@H]3O[C@H]1C[C@H](N)[C@H](O)[C@H](C)O1 [DOXORUBICIN],,,,0.5,,0.6,,,,
